In ChEMBL document CHEMBL5058577, “EUbOPEN Chemogenomics Library 2 (Multiplex)” (2022):

Test system: HEK-293T
Test: Multiplex assay against HEK293T
Assay type: toxicity, cell-based
Conditions: human
In short: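 Live cells were stained at seeding with Hoechst33342, BioTracker Green Microtubule Cytoskeleton Dye, MitoTracker Red and Annexin V Alexa Fluor 680, then imaged on a CQ1 microscope at 37°C and 5% CO2 after compound addition. CellPathfinder machine-learning gating split cells into Hoechst high-intensity objects or normal cells. Normal cells were split into healthy, pyknosed or fragmented nuclei, and pyknosed cells into mitotic or apoptotic. Tubulin, mitochondrial-mass and membrane-permeability phenotypes are per cents of healthy-nucleus cells.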

[1] = 12 h, 1 µM, compound concentration 1 uM, replicate 1
[2] = 12 h, 1 µM, compound concentration 1 uM, replicate 2
[3] = 12 h, 10 µM, compound concentration 10 uM, replicate 1
[4] = 12 h, 10 µM, compound concentration 10 uM, replicate 2
[5] = 24 h, 1 µM, compound concentration 1 uM, replicate 1
[6] = 24 h, 1 µM, compound concentration 1 uM, replicate 2
[7] = 24 h, 10 µM, compound concentration 10 uM, replicate 1
[8] = 24 h, 10 µM, compound concentration 10 uM, replicate 2
[9] = 48 h, 1 µM, compound concentration 1 uM, replicate 1
[10] = 48 h, 1 µM, compound concentration 1 uM, replicate 2
[11] = 48 h, 10 µM, compound concentration 10 uM, replicate 1
[12] = 48 h, 10 µM, compound concentration 10 uM, replicate 2

In the case of `CC(C)COc1ccc(CNC(=O)N(Cc2ccc(F)cc2)C2CCN(C)CC2)cc1` [PIMAVANSERIN], the “Population Apoptotic (%)” value [1] is reported as 39%, the “Population Fragmented Nuclei (%)” value [1] is reported as 5% and the “Population Healthy Nuclei (%)” value [1] is reported as 82%. The “Population Hoechst High Intensity Objects (%)” value [1] was 6%, the “Population Membrane Permeable-Phenotype (%)” value [1] was 0% and the “Population Mitochondria Different-Phenotype (%)” value [1] was 50%. The “Population Mitotic Cells (%)” value [1] was 60%, the “Population Normal (%)” value [1] was 93% and the “Population Pyknosed Nuclei (%)” value [1] was 11%. For the same compound, the “Population Tubulin-Different-Phenotype (%)” value [1] was 49%, the “Total Cell Count” value [1] was 430 and the “Population Apoptotic (%)” value [2] was 54%. The “Population Fragmented Nuclei (%)” value [2] was 7%, the “Population Healthy Nuclei (%)” value [2] was 74% and the “Population Hoechst High Intensity Objects (%)” value [2] was 11%. For the same compound, the “Population Mitochondria Different-Phenotype (%)” value [2] was 68%, the “Population Mitotic Cells (%)” value [2] was 46% and the “Population Normal (%)” value [2] was 88%. The “Population Pyknosed Nuclei (%)” value [2] was 18%, the “Population Tubulin-Different-Phenotype (%)” value [2] was 35% and the “Total Cell Count” value [2] was 311. For the same compound, the “Population Apoptotic (%)” value [3] was 62%, the “Population Fragmented Nuclei (%)” value [3] was 10% and the “Population Healthy Nuclei (%)” value [3] was 60%. The “Population Hoechst High Intensity Objects (%)” value [3] was 19%, the “Population Membrane Permeable-Phenotype (%)” value [3] was 0% and the “Population Mitochondria Different-Phenotype (%)” value [3] was 89%. For the same compound, the “Population Mitotic Cells (%)” value [3] was 37%, the “Population Normal (%)” value [3] was 80% and the “Population Pyknosed Nuclei (%)” value [3] was 28%. The “Population Tubulin-Different-Phenotype (%)” value [3] was 81%, the “Total Cell Count” value [3] was 285 and the “Population Apoptotic (%)” value [4] was 79%. For the same compound, the “Population Fragmented Nuclei (%)” value [4] was 7%, the “Population Healthy Nuclei (%)” value [4] was 64% and the “Population Hoechst High Intensity Objects (%)” value [4] was 25%. The “Population Mitochondria Different-Phenotype (%)” value [4] was 87%, the “Population Mitotic Cells (%)” value [4] was 20% and the “Population Normal (%)” value [4] was 74%. For the same compound, the “Population Pyknosed Nuclei (%)” value [4] was 27%, the “Population Tubulin-Different-Phenotype (%)” value [4] was 66% and the “Total Cell Count” value [4] was 237. For the same compound, the “Population Apoptotic (%)” value [5] was 33%, the “Population Fragmented Nuclei (%)” value [5] was 9% and the “Population Healthy Nuclei (%)” value [5] was 77%. For the same compound, the “Population Hoechst High Intensity Objects (%)” value [5] was 6%, the “Population Membrane Permeable-Phenotype (%)” value [5] was 2% and the “Population Mitochondria Different-Phenotype (%)” value [5] was 42%. The “Population Mitotic Cells (%)” value [5] was 66%, the “Population Normal (%)” value [5] was 93% and the “Population Pyknosed Nuclei (%)” value [5] was 13%. The “Population Tubulin-Different-Phenotype (%)” value [5] was 40%, the “Total Cell Count” value [5] was 553 and the “Population Apoptotic (%)” value [6] was 48%. For the same compound, the “Population Fragmented Nuclei (%)” value [6] was 4%, the “Population Healthy Nuclei (%)” value [6] was 82% and the “Population Hoechst High Intensity Objects (%)” value [6] was 8%. The “Population Membrane Permeable-Phenotype (%)” value [6] was 0%, the “Population Mitochondria Different-Phenotype (%)” value [6] was 55% and the “Population Mitotic Cells (%)” value [6] was 51%. For the same compound, the “Population Normal (%)” value [6] was 91%, the “Population Pyknosed Nuclei (%)” value [6] was 12% and the “Population Tubulin-Different-Phenotype (%)” value [6] was 30%. For the same compound, the “Total Cell Count” value [6] was 394, the “Population Apoptotic (%)” value [7] was 81% and the “Population Fragmented Nuclei (%)” value [7] was 10%. The “Population Healthy Nuclei (%)” value [7] was 57%, the “Population Hoechst High Intensity Objects (%)” value [7] was 27% and the “Population Membrane Permeable-Phenotype (%)” value [7] was 0%. For the same compound, the “Population Mitochondria Different-Phenotype (%)” value [7] was 94%, the “Population Mitotic Cells (%)” value [7] was 18% and the “Population Normal (%)” value [7] was 72%. For the same compound, the “Population Pyknosed Nuclei (%)” value [7] was 31%, the “Population Tubulin-Different-Phenotype (%)” value [7] was 77% and the “Total Cell Count” value [7] was 285. For the same compound, the “Population Apoptotic (%)” value [8] was 84%, the “Population Fragmented Nuclei (%)” value [8] was 12% and the “Population Healthy Nuclei (%)” value [8] was 54%. The “Population Hoechst High Intensity Objects (%)” value [8] was 34%, the “Population Mitochondria Different-Phenotype (%)” value [8] was 100% and the “Population Mitotic Cells (%)” value [8] was 15%. The “Population Normal (%)” value [8] was 65%, the “Population Pyknosed Nuclei (%)” value [8] was 32% and the “Population Tubulin-Different-Phenotype (%)” value [8] was 69%. For the same compound, the “Total Cell Count” value [8] was 215, the “Population Apoptotic (%)” value [9] was 27% and the “Population Fragmented Nuclei (%)” value [9] was 13%. The “Population Healthy Nuclei (%)” value [9] was 77%, the “Population Hoechst High Intensity Objects (%)” value [9] was 5% and the “Population Membrane Permeable-Phenotype (%)” value [9] was 1%. The “Population Mitochondria Different-Phenotype (%)” value [9] was 31%, the “Population Mitotic Cells (%)” value [9] was 72% and the “Population Normal (%)” value [9] was 94%. For the same compound, the “Population Pyknosed Nuclei (%)” value [9] was 8%, the “Population Tubulin-Different-Phenotype (%)” value [9] was 33% and the “Total Cell Count” value [9] was 869. The “Population Apoptotic (%)” value [10] was 48%, the “Population Fragmented Nuclei (%)” value [10] was 9% and the “Population Healthy Nuclei (%)” value [10] was 84%. The “Population Membrane Permeable-Phenotype (%)” value [10] was 0%, the “Population Mitochondria Different-Phenotype (%)” value [10] was 33% and the “Population Mitotic Cells (%)” value [10] was 51%. The “Population Pyknosed Nuclei (%)” value [10] was 6%, the “Population Tubulin-Different-Phenotype (%)” value [10] was 21% and the “Total Cell Count” value [10] was 601. The “Population Apoptotic (%)” value [11] was 75%, the “Population Fragmented Nuclei (%)” value [11] was 29% and the “Population Healthy Nuclei (%)” value [11] was 30%. For the same compound, the “Population Hoechst High Intensity Objects (%)” value [11] was 52%, the “Population Membrane Permeable-Phenotype (%)” value [11] was 0% and the “Population Mitochondria Different-Phenotype (%)” value [11] was 88%. The “Population Mitotic Cells (%)” value [11] was 24%, the “Population Normal (%)” value [11] was 47% and the “Population Pyknosed Nuclei (%)” value [11] was 40%. For the same compound, the “Population Tubulin-Different-Phenotype (%)” value [11] was 58%, the “Total Cell Count” value [11] was 235 and the “Population Apoptotic (%)” value [12] was 61%. The “Population Fragmented Nuclei (%)” value [12] was 31%, the “Population Hoechst High Intensity Objects (%)” value [12] was 60% and the “Population Mitochondria Different-Phenotype (%)” value [12] was 92%. For the same compound, the “Population Mitotic Cells (%)” value [12] was 38%, the “Population Normal (%)” value [12] was 40% and the “Population Pyknosed Nuclei (%)” value [12] was 37%. The “Population Tubulin-Different-Phenotype (%)” value [12] was 64% and the “Total Cell Count” value [12] was 205.
